Laboratory results taken from publication PMC4310348 (Drug Design, Development and Therapy, 2015).
Values after ≈ are worked out from the molar mass of the structure shown.

How the values were obtained:
[1] = test system: Gram-positive mastitis organisms (57); experiment: MIC testing; format: cell-based; settings: all 57 Gram-positive bovine mastitis isolates
In short: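 MICs were run per CLSI guidelines for lipophilic compounds across the pooled bovine mastitis isolates. MIC was the lowest concentration preventing growth, judged visually and by OD600. MIC50 and MIC90 are the lowest concentrations inhibiting 50% and 90% of the whole collection.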

[2] = test system: Streptococcus agalactiae (12); experiment: MIC testing; format: cell-based
In short: (§1)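 Clinical bovine mastitis isolates from Australian dairy cattle, except MRSA isolates, which came from small-animal infections. Streptococci were speciated by biochemical tests and partial 16S rDNA sequencing. S. aureus was separated from coagulase-negative staphylococci by tube coagulase and latex agglutination. MICs followed CLSI guidelines for lipophilic compounds: lowest concentration preventing growth, judged visually and by OD600. MIC50/MIC90 were collated per species.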

[3] = test system: Staphylococcus aureus (20); experiment: MIC testing; format: cell-based
In short: as §1

[4] = test system: Coagulase-negative staphylococci (14); experiment: MIC testing; format: cell-based
In short: as §1

[5] = test system: Streptococcus uberis (11); experiment: MIC testing; format: cell-based
In short: as §1

[6] = test system: MRSA (10); experiment: MIC testing; format: cell-based, methicillin-resistant Staphylococcus aureus
In short: as §1

[7] = Solubility of lasalocid in various solvents and milk; format: physicochemical; settings: thermodynamic from solid
In short: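 Excess solid test compound was added to each solvent and shaken for 24 hours. Samples were then filtered through 0.45 µm nylon, diluted and quantified by reversed-phase C8 HPLC with UV detection at 308 nm. The mobile phase was methanol:1.5% acetic acid (90:10) at 1.0 mL/min. All measurements were made in triplicate.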

[8] = pH-solubility determination of lasalocid; format: physicochemical
In short: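 pH–solubility used MilliQ water adjusted with NaOH/HCl, or Universal buffer adjusted with 0.2 M NaOH, over pH 1.8–8. The buffer contained boric, citric and phosphoric acids at 0.04 M each. Excess solid was shaken for 24 hours, filtered through 0.45 µm nylon, diluted and quantified by C8 HPLC-UV at 308 nm. Measurements were made in triplicate.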

[9] = Milk distribution study; format: in vivo, Lactating Holstein dairy cows; settings: six doses of 150 or 300 mg at 12-hourly intervals per quarter (IVP 7, IVP 8)
In short: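 Lactating Holstein cows aged 2–10 years had two contralateral quarters challenged intramammarily with S. uberis. After mastitis was detected, quarters received a PVP–lasalocid solid dispersion in Miglyol 812/Aerosil R972 after each milking, six infusions 12-hourly. Milk was sampled at set times, with time 0 at the first dose. Samples of 100 µL were extracted with 900 µL methanol, centrifuged and analysed by C8 HPLC-UV at 308 nm.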

## CC[C@@H](C(=O)[C@@H](C)[C@@H](O)[C@H](C)CCc1ccc(C)c(O)c1C(=O)O)[C@H]1O[C@](CC)([C@H]2CC[C@](O)(CC)[C@H](C)O2)C[C@@H]1C [lasalocid]
[1]
  MIC50: 2 µg/mL (≈ 3.39 µM)
  MIC90: 4 µg/mL (≈ 6.77 µM)
[2]; Streptococcus agalactiae
  MIC50: 2 µg/mL (≈ 3.39 µM)
  MIC90: 4 µg/mL (≈ 6.77 µM)
[2]; n=12 isolates
  MIC range: 2 to 4 µg/mL
[3]; Staphylococcus aureus
  MIC50: 1 µg/mL (≈ 1.69 µM)
  MIC90: 1 µg/mL (≈ 1.69 µM)
[3]; n=20 isolates
  MIC range: 0.5 to 1 µg/mL
[4]
  MIC50: 1 µg/mL (≈ 1.69 µM)
  MIC90: 2 µg/mL (≈ 3.39 µM)
[4]; n=14 isolates
  MIC range: 0.5 to 2 µg/mL
[5]; Streptococcus uberis
  MIC50: 0.5 µg/mL (≈ 0.846 µM)
  MIC90: 0.5 µg/mL (≈ 0.846 µM)
[5]; n=11 isolates
  MIC range: 0.5 to 1 µg/mL
[6]; Staphylococcus aureus, MRSA
  MIC50: 0.5 µg/mL (≈ 0.846 µM)
  MIC90: 0.5 µg/mL (≈ 0.846 µM)
[6]; n=10 isolates from small animals
  MIC range: 0.25 to 0.5 µg/mL
[7]; DMSO, organic solvent or mixture
  solubility at 24 h: 298000 ± 42400 µg/mL (≈ 504000 µM)
[7]; MilliQ water, water
  solubility at 24 h: 750 ± 100 µg/mL (≈ 1270 µM)
[7]; methanol, organic solvent or mixture
  solubility at 24 h: 84700 ± 1630 µg/mL (≈ 143000 µM)
[7]; milk, plasma or biological fluid
  solubility at 24 h: 438 ± 13.1 µg/mL (≈ 741 µM)
[8]; MilliQ water with NaOH and HCl for pH adjustment
  Solubility at pH 1.8: non-detectable
[8]; Universal buffer
  Solubility at pH 1.8: nondetectable
[8]; Universal buffer, pH 8, aqueous buffer, thermodynamic from solid
  solubility at 24 h: 9.66 ± 0.04 µg/mL (≈ 16.4 µM)
[9]
  Time after the first dose until which high milk concentration was maintained: 72 h
  Time after the first treatment by which residues in milk were not detectable: ≤ 144 h
  Time of peak lasalocid concentration in milk after the first dose: 24 h
